Drawing on PubChem BioAssay AID504383 (The Scripps Research Institute Molecular Screening Center, 2011), this text covers activation for 65 compounds.

In all, about 2,500 compounds went through this assay and about 1,200 (48%) were called active.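 The calls were made as follows: active = mean activation above the low control average plus 3 SD, as set in the primary screen (cut at about 12% in these data); inactive = the rest.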 The set was probably picked from earlier hits. The list shows a part of the results.

This experiment has as its target Troponin I, cardiac muscle (Homo sapiens) + Troponin T, cardiac muscle (Homo sapiens) + Troponin C, slow skeletal and cardiac muscles (Homo sapiens) (UniProt P19429+P45379+P63316). The experiment is described as follows: cardiac RTF calcium sensitivity activators, confirmation, biochemical, IANBD-TnC fluorescence, triplicate (AID 504383).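 Also: 0% = DMSO at 0.472 mM calcium and 100% = DMSO at 2.9 mM calcium.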 Conditions: IANBD-labeled cardiac RTF, Ca2+ sensitivity fluorescence; at 7.2 µM; active compounds read high; scaled from EC20 to saturating calcium; tested at EC20 calcium, 0.472 mM. The method, boiled down: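 Material: labelled regulated thin filaments; Reagent: 0.472 mM calcium; Incubation: 15 min compound incubation with filaments at 25 °C; Detection: filament fluorescence intensity; Evaluation: fluorescence increase normalised to calcium controls; Benchmarks: low control EC20 calcium, high control EC100 calcium.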
With `CCOC(=O)C1=C(C)NC(C)=C(C(=O)OCC)C1c1ccco1`, the activation was 8.22% (inactive).
As for `CCOc1ccccc1C=NNC(=O)CCCCC(=O)NN=Cc1ccccc1OCC`, the figure is 6.22% (inactive); as for `CN1CCN(/N=C/c2ccc(OCc3ccccc3)cc2)CC1`, 309% (active).
Regarding `Cn1cccc1/C=C1\SC(=S)N(CC(=O)O)C1=O`, the activation is 14.1% (active).
Then `COc1ccc(-[n+]2c(C)cc(/C=C3\Sc4ccccc4N3C)cc2C)cc1`, with 249% (active).
Consider `Cc1cc(Cl)ccc1OCC(=O)Nc1nc(-c2cccs2)cs1`, for which the activation was -1.8% (inactive).
Take `O=C(COC(=O)Cn1cnc2ccccc21)Nc1cccc2c1C(=O)c1ccccc1C2=O`: the activation was 25.4% (active).
As for `CC(C)n1cc(/C=C/c2cc[n+](C)cc2)c2ccccc21`, the figure is 31.7% (active); as for `CCOC(=O)N1CCC(NC(=O)c2cccs2)CC1`, 6.98% (inactive); as for `CN(C)CCN(C)Cc1c2ccccc2c(CN(C)CCN(C)C)c2ccccc12`, 27.7% (active).
Turning to `COc1ccc(/C=C2\Oc3cc(OC(=O)N4CCOCC4)ccc3C2=O)c(OC)c1`, the activation was 19.2% (active).
As for `O=C(NCC(=O)N1CCN(c2ncccn2)CC1)c1ccccc1OC(F)F`, the figure is 0.94% (inactive); as for `Cc1nnc(SCC(=O)NC(C)(C)C)n1C1CCCCC1`, 45% (active).
Then `COc1ccc(C2=NN(C(=O)COC(=O)c3ccc(NC(=O)CC#N)cc3)C(c3ccco3)C2)cc1` (stereo not given), with 14.7% (active); and `COc1ccc2c(CC(=O)N[C@@H](Cc3c[nH]c4ccccc34)C(=O)O)cc(=O)oc2c1`, with 16.7% (active).
Then `COc1ccc(C(=O)/C=C/c2ccc(N(C)C)cc2)c(OC)c1`, with 7.89% (inactive); and `CCOC(=O)c1cccc(NC(=O)CSc2nc(N)cc(N)n2)c1`, with 2.77% (inactive).
`O=C(Cn1c(=O)oc2cc(S(=O)(=O)N3CCCC3)ccc21)N1CCc2ccccc2C1`: the activation is 10.4% (inactive).
Regarding `Nc1nc(SCc2cccc(Br)c2)n[nH]1`, the activation is 9.18% (inactive).
Then `CN1C/C(=C\c2ccc(N3CCOCC3)cc2)C(=O)/C(=C/c2ccc(N3CCOCC3)cc2)C1`, with 11.8% (active); and `CN1CCS/C1=C/C=C1/SC(=S)N(Cc2ccccc2)C1=O`, with 2.39% (inactive); and `CCOc1ccc(CN2CCN(C/C=C/c3ccc(OC)cc3)CC2CCO)cc1` (stereo not given), with 7.69% (inactive).
Then `CCN(CC)c1ccc(/C=c2\sc3nc4ccccc4n3c2=O)c(O)c1`, with 41.3% (active); and `CCOC(=O)C1=C(C)N=c2s/c(=C/c3ccc(OCC(=O)O)c(OC)c3)c(=O)n2C1c1ccc(Cl)cc1` (stereo not given), with 16.8% (active).
For the compound `O=C(CN1CCc2ccccc2C1)Nc1cc(S(=O)(=O)N2CCOCC2)ccc1N1CCOCC1`, the activation is 8.9% (inactive).
Then `Cc1cccc(NC(=O)c2ccc(C(=O)c3ccccc3)cc2)n1`, with 9.46% (inactive); and `O=[N+]([O-])c1ccc(N/N=C\c2ccccc2OCc2ccccc2)cc1`, with 19.2% (active); and `CC(=O)Nc1ccccc1`, with 6.06% (inactive).
In the case of `O=C1c2ccccc2C(=O)N1c1ccc(Cc2ccncc2)cc1`, the activation is 18.1% (active).
Turning to `Cc1ccc(S(=O)(=O)N2CCN(c3ncccn3)CC2)cc1C`, the activation was 4.74% (inactive).
As for `Cc1cc(/C=N/NC(N)=S)c(O)c(/C=N/NC(N)=S)c1`, the figure is 480% (active); as for `O=C(c1cnc2ccccc2n1)N1CCN(c2ccc(C(F)(F)F)cn2)CC1`, 32.8% (active); as for `O=C(NCc1ccco1)c1cccc2c1C(=O)c1ccc(N3CCCC3)cc1S2(=O)=O`, 7.33% (inactive).
For the compound `N=c1oc2ccccc2cc1-c1nc(-c2ccccc2)cs1`, the activation was 4.19% (inactive).
Take `CCn1c(C(C)NC(C)=O)nc2ccccc21` (stereo not given): the activation is 16.6% (active).
Then `NC(=O)C1(NC(=O)[C@@H]2CC3(CC(c4cccc(NC(=O)[C@@H]5CCC(=O)N5)c4)=NO3)CN2C(=O)c2ccccc2)CC1` (stereo not given in full), with 9.17% (inactive); and `O=C1c2ccccc2-c2onc3ccc(N4CCCC4)c1c23`, with 9.75% (inactive); and `CC1=CC2=NC(=O)/C(=C\c3ccc(-c4cccc(Cl)c4)o3)C(=N)N2O1`, with 101% (active).
`O=c1c(/C=C(\O)c2ccc(F)cc2)nc2ccccc2n1-c1ccccc1`: the activation was 6.91% (inactive).
As for `NS(=O)(=O)c1ccc(NCc2c(F)cccc2Cl)cc1`, the figure is 45.6% (active); as for `COCCN(CCOC)Cc1c(O)ccc2c1O/C(=C\c1ccc(C)o1)C2=O`, 3.93% (inactive).
Take `NC(=O)[C@@H]1CCCNc2c(I)cc([N+](=O)[O-])cc2C(=O)N[C@@H](CCC(=O)O)C(=O)N[C@@H](CO)C(=O)N1`: the activation was 6.37% (inactive).
`COc1cccc(OCCCn2cc(/C=C3/C(=N)N4C=C(C)SC4=NC3=O)c3ccccc32)c1`: the activation was 9.3% (inactive).
`CN(C)c1ccc(C2C=C(c3ccc(Cl)cc3OC(F)F)Nc3ncnn32)cc1` (stereo not given): the activation was 80% (active).
On to `CCO[C@@H]1OC(C(=O)O)=C[C@H](c2coc3ccccc3c2=O)[C@H]1CCCO`, for which the activation is 9.42% (inactive).
As for `Fc1ccc(C2=CC(c3ccc(Br)o3)n3ncnc3N2)cc1` (stereo not given), the figure is 5.63% (inactive); as for `COc1ccc(CN2CCC(=O)N([C@H](CO)c3ccccc3)CC2)cc1`, 21.1% (active).
As to `Nc1ccc2c3c(cccc13)CC2`, the activation was 6.56% (inactive).
Take `Cc1nc(NC(=O)C(Cl)Cl)sc1C(=O)N(C)C`: the activation was 8.86% (inactive).
Then `CN(C)/C=C1\SC(=S)N(c2ccc(Br)cc2)C1=O`, with 75.9% (active).
Then `CC(Sc1nc2ncc(Cl)cc2[nH]1)C(=O)Nc1ccc(C(N)=O)cc1` (stereo not given), with 1.26% (inactive); and `COc1ccc(/C=C2\SC(=O)N(CCC(=O)N3CCN(C)CC3)C2=O)cc1`, with 5.35% (inactive).
As for `COC(=O)C1=C(C)NC(=O)/C1=C\N(C)C`, the figure is 29.9% (active); as for `CC1=C(C)CC(C(=O)NNC(=O)c2cccc(Cl)c2)C(C(=O)O)C1` (stereo not given), 10.7% (inactive); as for `Cc1ccc2nc(/C(C#N)=C\c3ccc(N4CCOCC4)o3)[nH]c2c1`, 44.2% (active).
With `Cn1c(C(=O)NCCCN2CCCCCC2)cc2c(=O)n(C)c3ccccc3c21`, the activation was 18.9% (active).
Then `CCN(CC)c1ccc2c(c1)OC(N)=C(C#N)C2c1cccnc1` (stereo not given), with 15.4% (active); and `O=C(Cn1cc(/C=N/NC(=O)c2cccc3ccccc23)c2ccccc21)Nc1ccc(F)cc1`, with 56.1% (active).
Then `COc1ccccc1CNc1cc(C)ccc1C`, with 1250% (active); and `CC1(OC(=O)CCc2ccccc2)C(=O)C=C2C=C(c3ccc(C#N)cc3)N(C3CCCC3)C=C2C1=O` (stereo not given), with 5.7% (inactive).
`O=c1[nH]c2c(s1)C=Nc1ccccc1N2`: the activation is 2.27% (inactive).
On to `CCOc1ccc(-c2nc3scc(-c4cccs4)c3c(=O)[nH]2)cc1`, for which the activation was 54.4% (active).
For `COc1ccc(-n2c(O)c(/C=N/NS(=O)(=O)c3cccc([N+](=O)[O-])c3)c3ccccc3c2=O)cc1OC`, the activation is 9.84% (inactive).
Then `CC(=O)Oc1ccc(NC(=O)Cc2ccccc2)c(C(=O)O)c1`, with 34.2% (active).
As for `C/C(=N\NC(=O)c1cc2c(s1)CCC(C)C2)c1ccc[nH]1` (stereo not given), the activation is 5.66% (inactive).
